As a reminder, the IC50 is the concentration that gives 50% inhibition. What is called fraction unbound is free concentration divided by total concentration. In general, Papp A→B refers to how fast a substance crosses the layer from the apical side. For orientation: half-life means how long it takes for the measured level to halve. The ED50 is the dose that gives a 50% effect, or the effect in half of the subjects. A word on the Kd: it is the equilibrium constant for the complex coming apart.

The nature of data set [1]: Maximum oral bioavailability in human liver microsomes based well stirred liver model at 1 uM measured after 2 to 60 mins in presence of NADP generating system by LC-MS/MS analysis. In kind it is ADME, Microsome. The settings on record: time 2-60 min, read-out: Fmax. The essentials:
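Human liver microsomes at 0.5 mg/mL in 100 mM phosphate pH 7.4, 37 °C, G6P/NADP/G6PDH cofactor mix. Compound 1 µM, sampled at 2, 8, 16, 30, 45 and 60 min into cold MeOH, LC-MS/MS. Half-life to intrinsic clearance. Fmax from well-stirred model with liver blood flow 1.32 L/h/kg.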

In a further data set the test system is Homo sapiens. In words: Suppression of plasma luteinizing hormone level in postmenopausal woman at 300 mg, po administered as single dose using SMEDDS formulation by ECLIA relative to control. In kind it is functional.
In data set [2] the target is Mitogen-activated protein kinase 14 (Homo sapiens, UniProt Q16539). In words: Inhibition of MAPK14 (unknown origin).
The nature of data set [3]: Fraction unbound in human plasma. Type of data set: ADME, cell-free.
The nature of data set [4]: Antagonist activity at cynomolgus monkey GnRH receptor expressed in CHO-K1 cells assessed as inhibition of buserelin-induced response preincubated for 20 mins followed by buserelin addition and measured after 60 mins by TR-FRET assay. Type of data set: cell-based. Particulars: Macaca fascicularis. The essentials:
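Frozen CHO-K1 cells expressing cynomolgus receptor: thawed, 1 h recovery at 37 °C with IP1-d2 tracer. 5000 cells/well in Ham's F12, 20 min preincubation with compound at rt. Buserelin added at 1× EC80 in HEPES stimulation buffer pH 7.4 with LiCl, 60 min at 37 °C. Lysis with Tb-anti-IP1 antibody (1:20), HTRF IP1 read after 60 min. Duplicates, up to 11 concentrations.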
Background: Time-resolved FRET reads energy transfer from a long-lived donor to a nearby acceptor.

A short description of data set [5]: Maximum oral bioavailability in Han Wistar rat hepatocytes at 1 uM measured after 2 to 90 mins by LC-MS/MS analysis. Type of data set: ADME, Hepatocyte. The settings on record: time 2-90 min, read-out: Fmax.
Data set [6] is described as follows: Clearance in rat liver microsomes at 1 uM measured upto 60 mins in presence of NADP generating system by LC-MS/MS analysis. In kind it is ADME, Microsome. Particulars: 1 h. (Liver microsomes are vesicles of endoplasmic reticulum, rich in cytochrome P450 enzymes.)
Data set [7] in a line: Apparent permeability across apical to basolateral side in human Caco2 cells at 2 uM measured after 2 hrs by LC-MS/MS analysis. Type of data set: ADME, cell-based. Particulars: Caco-2. In short, it runs like this:
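Caco-2 monolayers grown 15 d, integrity checked by TEER. Compound 2 µM added apical or basolateral in FCS-free HEPES carbonate buffer pH 7.2, incubated 2 h at 37 °C. Both compartments sampled before and after, analysed by LC-MS/MS after MeOH precipitation. Papp computed from receiver peak area, surface area and time. Efflux ratio taken as Papp B–A/Papp A–B.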
(Caco-2 monolayers are a common model of the intestinal barrier.)

Data set [8] can be described thus: Intrinsic clearance in Han Wistar rat hepatocytes at 1 uM measured up to 90 mins by LC/MS/MS analysis. Type of data set: ADME, cell-based, Hepatocyte. Particulars: Han Wistar, read-out: CLH (converted).
The target of another data set is T1, Cytochrome P450 2C8 (Homo sapiens, UniProt P10632).
T1 sequence (P10632 whole entry): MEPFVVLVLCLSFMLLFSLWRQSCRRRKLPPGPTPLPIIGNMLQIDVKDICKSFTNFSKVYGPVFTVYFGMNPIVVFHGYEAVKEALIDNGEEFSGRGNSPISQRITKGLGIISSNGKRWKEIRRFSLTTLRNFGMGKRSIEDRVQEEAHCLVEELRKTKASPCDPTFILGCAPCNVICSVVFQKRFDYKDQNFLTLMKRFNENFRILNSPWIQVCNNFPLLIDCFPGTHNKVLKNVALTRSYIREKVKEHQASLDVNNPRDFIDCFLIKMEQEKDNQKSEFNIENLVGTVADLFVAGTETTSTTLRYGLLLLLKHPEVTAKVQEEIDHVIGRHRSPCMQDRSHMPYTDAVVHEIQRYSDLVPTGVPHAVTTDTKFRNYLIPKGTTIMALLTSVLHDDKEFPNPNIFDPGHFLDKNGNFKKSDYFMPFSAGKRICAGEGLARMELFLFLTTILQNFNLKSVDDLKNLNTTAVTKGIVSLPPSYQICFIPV
In words: Inhibition of CYP2C8 in human liver microsomes using amodiaquine as substrate by LC-MS/MS analysis. In kind it is ADME.

Data set [9] is described as follows: Toxicity in postmenopausal woman at 5 to 450 mg, po administered as single dose using SMEDDS formulation. Particulars: human, in vivo.
A short description of data set [10]: Half life in Wistar rat at 0.5 mg/kg, iv by LC-MS/MS analysis. In kind it is ADME, organism-based. Particulars: in vivo.
The target in data set [11] is Voltage-gated inwardly rectifying potassium channel KCNH2 (Homo sapiens, UniProt Q12809). In words: Inhibition of human ERG expressed in HEK293 cells assessed as reduction in channel inward tail current by whole cell voltage clamp assay. Type of data set: cell-based.
The nature of data set [12]: Maximum oral bioavailability in cynomolgus monkey hepatocytes. Type of data set: ADME, Macaca fascicularis, Hepatocyte. The settings on record: read-out: Fmax.
The nature of data set [13]: Maximum oral bioavailability in human hepatocytes. In kind it is ADME, Hepatocyte. The settings on record: read-out: Fmax.
The next data set has as its target Cannabinoid receptor 1 (Homo sapiens, UniProt P21554). In words: Inhibition of CB1 receptor (unknown origin).
Another data set deals with Rattus norvegicus. In words: Suppression of ovariectomized-induced increase in plasma luteinizing hormone level in po dosed Wistar Han rat measured up to 24 hrs. In kind it is functional. Particulars: time hrs <=24. The essentials: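 Ovariectomized rats given single oral doses, range 1 to 30 mg/kg. Plasma LH followed over time, with cetrorelix at 0.1 mg/kg sc as reference. ED50 calculated from the dose-response.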

Data set [14] can be described thus: Maximum oral bioavailability in cynomolgus monkey liver microsomes based well stirred liver model. Particulars: read-out: Fmax. In kind it is ADME, Macaca fascicularis, Microsome.
Data set [15] addresses T2, Gonadotropin-releasing hormone receptor (Homo sapiens, UniProt P30968).
T2 sequence (P30968 whole entry): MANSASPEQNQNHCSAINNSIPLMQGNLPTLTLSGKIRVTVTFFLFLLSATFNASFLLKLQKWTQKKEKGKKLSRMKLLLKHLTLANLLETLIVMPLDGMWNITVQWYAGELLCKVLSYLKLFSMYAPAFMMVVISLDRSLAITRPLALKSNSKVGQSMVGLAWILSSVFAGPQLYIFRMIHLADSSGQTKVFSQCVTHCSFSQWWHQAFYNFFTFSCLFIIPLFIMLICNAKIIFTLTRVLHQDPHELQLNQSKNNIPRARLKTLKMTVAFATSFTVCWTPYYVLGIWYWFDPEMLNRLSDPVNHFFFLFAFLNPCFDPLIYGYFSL
In words: Inhibition of Tag-lite green-labeled agonist binding to terbium fluorophore-labeled human N-terminal SNAP-tag GnRh receptor expressed in HEK293 cells assessed as equilibrium dissociation constant by TR-FRET assay. Type of data set: cell-based.

Data set [16] is described as follows: Clearance in human hepatocytes. Type of data set: ADME, cell-based, Hepatocyte.
The nature of data set [17]: Maximum oral bioavailability in rat liver microsomes based well stirred liver model at 1 uM measured after 2 to 60 mins in presence of NADP generating system by LC-MS/MS analysis. Type of data set: ADME, Microsome. The settings on record: time 2-60 min, read-out: Fmax.

Voltage-gated inwardly rectifying potassium channel KCNH2, sequence (Q12809 whole entry): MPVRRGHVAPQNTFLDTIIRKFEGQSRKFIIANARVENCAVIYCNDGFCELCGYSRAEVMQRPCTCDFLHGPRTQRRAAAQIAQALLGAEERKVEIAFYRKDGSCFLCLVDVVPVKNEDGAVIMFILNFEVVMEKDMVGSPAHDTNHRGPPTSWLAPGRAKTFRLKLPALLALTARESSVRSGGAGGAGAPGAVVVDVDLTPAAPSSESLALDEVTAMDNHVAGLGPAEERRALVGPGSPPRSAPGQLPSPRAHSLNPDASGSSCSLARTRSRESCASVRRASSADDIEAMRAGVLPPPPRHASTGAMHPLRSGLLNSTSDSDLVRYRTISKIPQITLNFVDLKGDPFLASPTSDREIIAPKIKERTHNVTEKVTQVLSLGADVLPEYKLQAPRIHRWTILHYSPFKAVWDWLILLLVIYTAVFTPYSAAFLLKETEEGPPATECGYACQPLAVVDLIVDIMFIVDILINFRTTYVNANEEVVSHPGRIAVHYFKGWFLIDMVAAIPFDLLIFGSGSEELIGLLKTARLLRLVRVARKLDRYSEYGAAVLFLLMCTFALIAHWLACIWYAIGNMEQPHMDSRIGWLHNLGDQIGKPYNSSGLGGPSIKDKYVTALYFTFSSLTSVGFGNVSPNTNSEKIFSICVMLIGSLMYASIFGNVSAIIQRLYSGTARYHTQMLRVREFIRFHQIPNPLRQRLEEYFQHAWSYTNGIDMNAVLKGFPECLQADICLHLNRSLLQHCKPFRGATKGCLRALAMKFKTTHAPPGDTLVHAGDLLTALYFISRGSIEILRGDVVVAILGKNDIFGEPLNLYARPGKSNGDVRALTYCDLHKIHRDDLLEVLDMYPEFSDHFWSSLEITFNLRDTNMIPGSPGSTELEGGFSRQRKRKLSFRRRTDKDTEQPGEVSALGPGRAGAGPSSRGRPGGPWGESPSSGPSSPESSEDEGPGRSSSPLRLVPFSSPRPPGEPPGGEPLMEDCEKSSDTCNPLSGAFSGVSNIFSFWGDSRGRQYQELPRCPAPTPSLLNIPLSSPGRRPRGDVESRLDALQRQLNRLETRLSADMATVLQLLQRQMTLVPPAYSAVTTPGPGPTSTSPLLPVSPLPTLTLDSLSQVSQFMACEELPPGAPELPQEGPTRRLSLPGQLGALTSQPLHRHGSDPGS
Mitogen-activated protein kinase 14, sequence (Q16539 whole entry): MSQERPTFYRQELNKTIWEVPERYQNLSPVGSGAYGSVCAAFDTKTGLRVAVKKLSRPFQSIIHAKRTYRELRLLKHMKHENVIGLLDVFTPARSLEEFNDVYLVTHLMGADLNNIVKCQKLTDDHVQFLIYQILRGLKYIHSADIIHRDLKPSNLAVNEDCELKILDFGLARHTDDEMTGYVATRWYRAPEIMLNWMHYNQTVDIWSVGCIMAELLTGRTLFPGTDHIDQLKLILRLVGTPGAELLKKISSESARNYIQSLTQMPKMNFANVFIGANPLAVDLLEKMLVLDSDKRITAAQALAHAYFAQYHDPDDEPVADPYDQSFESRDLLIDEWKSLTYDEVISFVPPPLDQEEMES
Cannabinoid receptor 1, sequence (P21554 whole entry): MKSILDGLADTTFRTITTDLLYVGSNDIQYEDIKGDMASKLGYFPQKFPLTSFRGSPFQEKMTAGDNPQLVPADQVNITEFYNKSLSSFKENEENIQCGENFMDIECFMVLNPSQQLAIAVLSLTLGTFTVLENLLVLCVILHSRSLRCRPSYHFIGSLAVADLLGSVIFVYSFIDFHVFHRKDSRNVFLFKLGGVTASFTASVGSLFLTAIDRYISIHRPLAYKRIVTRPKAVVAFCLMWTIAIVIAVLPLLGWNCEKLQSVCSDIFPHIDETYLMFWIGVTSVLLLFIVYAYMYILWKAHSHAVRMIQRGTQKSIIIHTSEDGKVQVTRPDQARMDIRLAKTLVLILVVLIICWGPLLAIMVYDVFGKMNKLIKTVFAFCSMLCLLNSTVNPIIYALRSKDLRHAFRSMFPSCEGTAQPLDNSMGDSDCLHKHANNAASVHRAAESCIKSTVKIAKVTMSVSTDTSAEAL

On to `O=C(NCc1ncc(C(F)(F)F)cc1Cl)c1ccc2c(c1)C1(CCS(=O)(=O)CC1)[C@H](C1CC1)N2S(=O)(=O)c1ccc(F)cc1` [BAY-784], for which the Fh at 1 µM in [1] turned out to be 100%; in data set [5], 82%; in [17], 91%. Besides, the Activity in the data set with Homo sapiens is listed as 49%; in data set [9], “Non-Toxic”. In addition, the IC50 in data set [2] was 10700 nM; in data set [4], 35 nM; against Cytochrome P450 2C8, 1000 nM; in [11] it was more than 10000 nM; at Cannabinoid receptor 1, 3400 nM. The same compound yielded a free fraction (fraction unbound) in [3] of 0.014. Moreover, the CLH came to 6.33 mL/min/kg in data set [6] and 1.7 mL/min/kg in data set [16]. Moreover, the Papp A→B at 2 h, 2 µM in data set [7] is 1.3 ×10⁻⁶ cm/s. Further, the CLint scaled at 1 µM in data set [8] is 12.5 mL/min/kg. Besides, the half-life in data set [10] is 16 h. For the same compound, the Fh in data set [12] worked out at 72%; in [13], 93%; in data set [14], 81%. Further, the ED50 with Rattus norvegicus came to 4.5 mg/kg. Besides, the Kd in [15] turned out to be 5.52 nM.

The record behind these values is ChEMBL document CHEMBL4673248, “Discovery and Characterization of BAY 1214784, an Orally Available Spiroindoline Derivative Acting as a Potent and Selective Antagonist of the Human Gonadotropin-Releasing Hormone Receptor as Proven in a First-In-Human Study in Postmenopausal Women” (J Med Chem, 2020).
